Laboratory results from ChEMBL document CHEMBL1255370, “Activity of pradofloxacin against Porphyromonas and Prevotella spp. Implicated in periodontal disease in dogs: susceptibility test data from a European multicenter study” (2008).
In brackets after ≈: the same amount, converted by molar mass.

Tests used:
[1] = tested on: Porphyromonas; experiment: Antimicrobial activity against Porphyromonas isolated from canine periodontal pockets after 48 hrs by agar dilution method; format: functional
Outline: (§1)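 Isolates came from canine periodontal pockets (2004–2006, six countries; dogs without antimicrobials for ≥4 weeks), cultured anaerobically at 35 ± 1°C and identified by Biolog. MICs were found by CLSI M11-A6 agar dilution on brucella blood agar with hemin and vitamin K, using a multipoint inoculator under strict anaerobiosis for up to 48 h. QC strains were B. fragilis ATCC 25285 and E. lentum ATCC 43055.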

[2] = tested on: Porphyromonas asaccharolytica; experiment: Antimicrobial activity against Porphyromonas asaccharolyticus isolated from canine periodontal pockets after 48 hrs by agar dilution method; format: functional; outline: as §1
[3] = tested on: Porphyromonas circumdentaria; experiment: Antimicrobial activity against Porphyromonas circumdentaria isolated from canine periodontal pockets after 48 hrs by agar dilution method; format: functional; outline: as §1
[4] = tested on: Porphyromonas levii; experiment: Antimicrobial activity against Porphyromonas levii isolated from canine periodontal pockets after 48 hrs by agar dilution method; format: functional; outline: as §1
[5] = tested on: Porphyromonas macacae; experiment: Antimicrobial activity against Porphyromonas macacae isolated from canine periodontal pockets after 48 hrs by agar dilution method; format: functional; outline: as §1
[6] = tested on: Porphyromonas macacae; experiment: Antimicrobial activity against Porphyromonas salivosa isolated from canine periodontal pockets after 48 hrs by agar dilution method; format: functional; outline: as §1
[7] = tested on: Prevotella buccae; experiment: Antimicrobial activity against Prevotella buccae isolated from canine periodontal pockets after 48 hrs by agar dilution method; format: functional; conditions: Segatella buccae; outline: as §1
[8] = tested on: Prevotella corporis; experiment: Antimicrobial activity against Prevotella corporis isolated from canine periodontal pockets after 48 hrs by agar dilution method; format: functional; outline: as §1
[9] = tested on: Prevotella denticola; experiment: Antimicrobial activity against Prevotella denticola isolated from canine periodontal pockets after 48 hrs by agar dilution method; format: functional; outline: as §1
[10] = tested on: Prevotella disiens; experiment: Antimicrobial activity against Prevotella disiens isolated from canine periodontal pockets after 48 hrs by agar dilution method; format: functional; outline: as §1
[11] = tested on: Bacteroides heparinolyticus; experiment: Antimicrobial activity against Bacteroides heparinolyticus isolated from canine periodontal pockets after 48 hrs by agar dilution method; format: functional; conditions: Prevotella heparinolytica; outline: as §1
[12] = tested on: Prevotella intermedia; experiment: Antimicrobial activity against Prevotella intermedia isolated from canine periodontal pockets after 48 hrs by agar dilution method; format: functional; outline: as §1
[13] = tested on: Hoylesella loescheii; experiment: Antimicrobial activity against Prevotella loescheii isolated from canine periodontal pockets after 48 hrs by agar dilution method; format: functional; outline: as §1
[14] = tested on: Prevotella nigrescens; experiment: Antimicrobial activity against Prevotella nigrescens isolated from canine periodontal pockets after 48 hrs by agar dilution method; format: functional; outline: as §1
[15] = tested on: Hoylesella oralis; experiment: Antimicrobial activity against Prevotella oralis isolated from canine periodontal pockets after 48 hrs by agar dilution method; format: functional; outline: as §1
[16] = tested on: Prevotella oris; experiment: Antimicrobial activity against Prevotella oris isolated from canine periodontal pockets after 48 hrs by agar dilution method; format: functional; conditions: Segatella oris; outline: as §1
[17] = tested on: Prevotella oulorum; experiment: Antimicrobial activity against Prevotella oulorum isolated from canine periodontal pockets after 48 hrs by agar dilution method; format: functional; conditions: Segatella oulorum; outline: as §1
[18] = tested on: Bacteroides zoogleoformans; experiment: Antimicrobial activity against Bacteroides zoogleoformans isolated from canine periodontal pockets after 48 hrs by agar dilution method; format: functional; outline: as §1
[19] = tested on: Prevotella sp.; experiment: Antimicrobial activity against Prevotella sp. isolated from canine periodontal pockets after 48 hrs by agar dilution method; format: functional; outline: as §1
[20] = tested on: Porphyromonas gingivalis; experiment: Antimicrobial activity against Porphyromonas gingivalis isolated from canine periodontal pockets after 48 hrs by agar dilution method

Row | MIC50 [2] [µg/mL] | MIC90 [2] [µg/mL] | MIC50 [3] [µg/mL] | MIC90 [3] [µg/mL] | MIC50 [4] [µg/mL] | MIC90 [4] [µg/mL] | MIC50 [5] [µg/mL] | MIC90 [5] [µg/mL] | MIC50 [6] [µg/mL] | MIC90 [6] [µg/mL] | MIC [7] [µg/mL] | MIC50 [8] [µg/mL] | MIC90 [8] [µg/mL] | MIC50 [9] [µg/mL] | MIC50 [10] [µg/mL] | MIC50 [11] [µg/mL] | MIC90 [11] [µg/mL] | MIC50 [12] [µg/mL] | MIC50 [14] [µg/mL] | SMILES | MIC [13] [µg/mL] | also measured
1 | – | – | – | – | – | – | – | – | – | – | – | – | – | – | – | – | – | – | – | NC1CCN(c2c(F)cc3c(=O)c(C(=O)O)cn(C4CC4)c3c2Cl)C1 (configuration not stated) [CLINAFLOXACIN] | – | MIC90 [1]: 0.125 µg/mL (≈ 0.342 µM)
2 | 0.031 (≈ 0.181 µM) | 0.125 (≈ 0.73 µM) | 0.125 (≈ 0.73 µM) | 0.25 (≈ 1.46 µM) | 0.062 (≈ 0.362 µM) | 0.125 (≈ 0.73 µM) | 0.125 (≈ 0.73 µM) | 0.25 (≈ 1.46 µM) | 0.25 (≈ 1.46 µM) | 0.5 (≈ 2.92 µM) | 0.5 (≈ 2.92 µM) | 0.062 (≈ 0.362 µM) | 0.25 (≈ 1.46 µM) | 0.125 (≈ 0.73 µM) | 0.062 (≈ 0.362 µM) | 0.25 (≈ 1.46 µM) | 0.5 (≈ 2.92 µM) | ≤ 0.016 | 0.125 (≈ 0.73 µM) | Cc1ncc([N+](=O)[O-])n1CCO [METRONIDAZOLE] | 0.062 (≈ 0.362 µM) | MIC [12]: ≤ 0.016 µg/mL; MIC90 [14]: 0.5 µg/mL (≈ 2.92 µM); MIC50 [15]: 0.25 µg/mL (≈ 1.46 µM); MIC50 [16]: 0.5 µg/mL (≈ 2.92 µM); MIC [17]: 0.25 µg/mL (≈ 1.46 µM); MIC [18]: 0.125 µg/mL (≈ 0.73 µM); MIC50 [19]: 0.25 µg/mL (≈ 1.46 µM); MIC90 [19]: 0.5 µg/mL (≈ 2.92 µM); MIC50 [20]: 0.062 µg/mL (≈ 0.362 µM); MIC90 [20]: 0.25 µg/mL (≈ 1.46 µM)
3 | 0.062 (≈ 0.156 µM) | 0.062 (≈ 0.156 µM) | 0.062 (≈ 0.156 µM) | 0.25 (≈ 0.631 µM) | 0.062 (≈ 0.156 µM) | 0.125 (≈ 0.315 µM) | 0.062 (≈ 0.156 µM) | 0.125 (≈ 0.315 µM) | 0.125 (≈ 0.315 µM) | 0.125 (≈ 0.315 µM) | 0.25 (≈ 0.631 µM) | 0.062 (≈ 0.156 µM) | 0.125 (≈ 0.315 µM) | 0.062 (≈ 0.156 µM) | 0.062 (≈ 0.156 µM) | 0.062 (≈ 0.156 µM) | 0.25 (≈ 0.631 µM) | 0.031 (≈ 0.0782 µM) | 0.062 (≈ 0.156 µM) | N#Cc1c(N2C[C@@H]3CCCN[C@@H]3C2)c(F)cc2c(=O)c(C(=O)O)cn(C3CC3)c12 [PRADOFLOXACIN] | 0.062 (≈ 0.156 µM) | MIC [9]: 0.062 µg/mL (≈ 0.156 µM); MIC90 [14]: 0.25 µg/mL (≈ 0.631 µM); MIC [15]: 0.062 µg/mL (≈ 0.156 µM); MIC50 [15]: 0.062 µg/mL (≈ 0.156 µM); MIC50 [16]: 0.062 µg/mL (≈ 0.156 µM); MIC [17]: 0.031 µg/mL (≈ 0.0782 µM); MIC [18]: 0.125 µg/mL (≈ 0.315 µM); MIC50 [19]: 0.062 µg/mL (≈ 0.156 µM); MIC90 [19]: 0.25 µg/mL (≈ 0.631 µM); MIC50 [20]: 0.031 µg/mL (≈ 0.0782 µM); MIC90 [20]: 0.125 µg/mL (≈ 0.315 µM)
